This excerpt belongs to a sample that is enriched for hits.
GASC1 inh = blocks human GASC-1 (KDM4C) demethylase activity; 96,000 tested, 0.15% active; Q9H3R0; inhibition, % at 12.5 µM; GST-KDM4C 2-372, H3K9me3 peptide, LANCE TR-FRET;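 active = mean replicate inhibition above about 25%, with at least 55% of replicates also reaching it, limit read from the data, passing the limit was not always enough; inconclusive = only one of those two conditions met; inactive = neither condition met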
Target sequence (Q9H3R0 2-372 limits assumed): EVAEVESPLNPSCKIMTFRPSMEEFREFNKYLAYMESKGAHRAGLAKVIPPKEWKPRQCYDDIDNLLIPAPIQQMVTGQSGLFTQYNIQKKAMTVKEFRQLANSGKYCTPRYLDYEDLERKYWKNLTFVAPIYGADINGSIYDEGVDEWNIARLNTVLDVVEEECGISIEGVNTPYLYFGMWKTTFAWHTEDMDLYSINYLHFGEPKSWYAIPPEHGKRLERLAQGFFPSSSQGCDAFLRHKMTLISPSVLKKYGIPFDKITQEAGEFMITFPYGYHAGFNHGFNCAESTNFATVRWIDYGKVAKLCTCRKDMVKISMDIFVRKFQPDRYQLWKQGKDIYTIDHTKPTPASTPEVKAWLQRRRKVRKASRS
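material = GST-tagged GASC-1 (JMJD2C) catalytic fragment, aa 2-372 | amount = enzyme final amount 10 nM | medium = HEPES buffer, pH 7.5, plus ascorbate | also added = H3K9me3 peptide substrate, Fe(II), 2-oxoglutarate | dosing = single dose | times = 30 min demethylation and 1 h detection at room temperature | detection = LANCE TR-FRET | read-out basis = Fall in 671/618 emission ratio as inhibition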
Pf Dd2 inh = P. falciparum Dd2 growth inhibition; SYBR Green, 72 h; stronger effect = lower value; activity change, % at 10 µM; AID 1159554; 94,000 tested, 2.3% active; in the data active = activity change below about -80%; inconclusive = no clear call, values can overlap the other calls
IDH1 mut inh = inhibitors of human IDH1 R132H; 70,000 tested, 0.18% active; O75874; inhibition, % at 10 µM; IDH1 R132H reductase, diaphorase/resazurin fluorescence, 60 min; in the data active = inhibition above about 34%; inconclusive = no clear call, values can overlap the other calls; inactive = below about 11%
Each line names hits and unclear results; the compound was inactive in the other large screens; ! = not confirmed by another sample.

Cc1ccccc1S(=O)(=O)N1[C@@H](C#N)[C@@H](c2ccc(-c3ccccc3)cc2)[C@@H]1CO	none (no result: IDH1 mut inh)
COc1cccc(NC(=O)N2CC(=O)N3[C@H](CO)[C@H](c4ccc(C#CC5CCCCC5)cc4)[C@@H]3C2)c1	none (no result: IDH1 mut inh)
C[C@H](CO)N1C[C@H](C)[C@@H](CN(C)Cc2ccc(C(=O)Nc3ccccc3N)cc2)Oc2ccc(NS(C)(=O)=O)cc2CC1=O	none
COc1ccc(NC(=O)N2CCCCN3[C@H](C2)[C@H](c2ccc(C#CCC(C)C)cc2)[C@@H]3CO)cc1	none (no result: IDH1 mut inh)
COC(=O)[C@H](Cc1ccc(N=[N+]=[N-])cc1)N[C@H](/C=C/C1CC1)[C@@H](O)Cc1ccccc1	none (no result: GASC1 inh, Pf Dd2 inh)
C[C@H]1CN([C@@H](C)CO)C(=O)c2cc(NC(=O)Cc3ccccc3)ccc2O[C@H]1CN(C)Cc1ccc(C(=O)Nc2ccccc2N)cc1	none
C[C@H]1CN([C@@H](C)CO)C(=O)c2cccc(NC(=O)CCCCCC(=O)Nc3ccccc3N)c2O[C@H]1CN(C)Cc1ccc(C(F)(F)F)cc1	Pf Dd2 inh -85
C[C@H](CO)N1C[C@H](C)[C@H](CN(C)Cc2ccccc2)OCCCC[C@H](C)Oc2ccc(NS(=O)(=O)c3cccs3)cc2C1=O	none
COc1ccc2c3c([nH]c2c1)[C@H](CO)N(C)CC31CCN(S(=O)(=O)c2cccc(F)c2)CC1	none (no result: IDH1 mut inh)
C[C@@H]1CN([C@H](C)CO)C(=O)c2cccc(NC(=O)CCCCCC(=O)Nc3ccccc3N)c2O[C@H]1CN(C)Cc1ccc(C(F)(F)F)cc1	Pf Dd2 inh -92
COc1ccc(S(=O)(=O)N(C)C[C@@H]2OCCCC[C@@H](C)Oc3ccc(NC(=O)c4ccccc4)cc3C(=O)N([C@@H](C)CO)C[C@@H]2C)cc1	none (no result: IDH1 mut inh)
COc1ccc2c3c(n(C)c2c1)[C@H](CO)N(Cc1ccccc1OC)CC31CN(CC2CC2)C1	none (no result: IDH1 mut inh)
O=C(C[C@H]1C[C@@H]2c3cc(NC(=O)C4CCC4)ccc3O[C@@H]2[C@H](CO)O1)NCc1ccccc1F	none
C[C@@H]1CCCCO[C@H](CN(C)CC2CCCCC2)[C@@H](C)CN([C@H](C)CO)C(=O)c2cc(NC(=O)Nc3cccc4ccccc34)ccc2O1	none (no result: IDH1 mut inh)
C[C@@H]1CN([C@H](C)CO)C(=O)c2cccc(NS(=O)(=O)c3ccc(Cl)cc3)c2O[C@@H]1CN(C)Cc1ccc(C(=O)O)cc1	none
C[C@@H]1CN([C@@H](C)CO)C(=O)Cc2cc(NS(C)(=O)=O)ccc2O[C@H]1CN(C)Cc1ccc(C(=O)Nc2ccccc2N)cc1	none
COc1ccccc1NC(=O)N1CCCCN2[C@H](C1)[C@H](c1ccc(-c3cccc(C)c3)cc1)[C@@H]2CO	none (no result: IDH1 mut inh)
COc1ccc(NC(=O)N2CCCCN3[C@H](CO)[C@@H](c4ccc(C#Cc5ccccc5)cc4)[C@H]3C2)cc1	none (no result: GASC1 inh, IDH1 mut inh)
COc1ccc2c3c([nH]c2c1)[C@H](CO)N(Cc1ccccc1F)CC31CCN(C(=O)C2CCCC2)CC1	none (no result: IDH1 mut inh)
COc1ccc(OC)c(NC(=O)COc2ccc3c(-c4ccccc4)cc(=O)oc3c2)c1	none (no result: GASC1 inh, Pf Dd2 inh)
COc1ccc(NC(=O)N2CCCCN3[C@H](CO)[C@H](c4ccc(C#Cc5ccccn5)cc4)[C@@H]3C2)cc1	Pf Dd2 inh inconclusive (no result: IDH1 mut inh)
Cc1ccc(S(=O)(=O)Nc2ccc3c(c2)C(=O)N([C@@H](C)CO)C[C@H](C)[C@@H](CN(C)C(=O)Nc2cccc4ccccc24)OCCCC[C@@H](C)O3)cc1	Pf Dd2 inh -85 (no result: IDH1 mut inh)
C[C@@H]1CN([C@H](C)CO)C(=O)c2c(c3ccccc3n2C)-c2ccccc2CO[C@@H]1CN(C)Cc1ccc2c(c1)OCO2	none (no result: IDH1 mut inh)
COc1ccc2c3c([nH]c2c1)[C@H](CO)N(C(C)=O)CC31CCN(Cc2ccccc2Cl)CC1	none (no result: IDH1 mut inh)
C[C@H](CO)N1C[C@H](C)[C@@H](CN(C)C(=O)c2ccccc2)OCc2ccccc2-c2c(n(C)c3ccccc23)C1=O	none (no result: IDH1 mut inh)
CO[C@@H]1CN(C)C(=O)c2cc(NC(C)=O)ccc2OC[C@H](C)N(Cc2ccncc2)C[C@H]1C	none
CCC(=O)Nc1ccc2c(c1)OC[C@H](C)N(C(=O)C1CC1)C[C@H](C)[C@H](OC)CN(C)C2=O	GASC1 inh inconclusive
C[C@H]1CCCCO[C@H](CN(C)C(=O)Nc2ccc(C(F)(F)F)cc2)[C@@H](C)CN([C@@H](C)CO)C(=O)c2cc(NS(=O)(=O)c3ccc(Cl)cc3)ccc2O1	Pf Dd2 inh -83
Cc1ccc(S(=O)(=O)Nc2ccc3c(c2)CC(=O)N([C@H](C)CO)C[C@@H](C)[C@@H](CN(C)Cc2ccc(C(=O)Nc4ccccc4N)cc2)O3)cc1	Pf Dd2 inh -86 (no result: IDH1 mut inh)
C[C@H](CO)N1C[C@H](C)[C@@H](CN(C)C(=O)Nc2cccc3ccccc23)Oc2c(NS(C)(=O)=O)cccc2C1=O	none
C[C@H](CO)N1C[C@H](C)[C@@H](CN(C)C(=O)Nc2ccc(F)cc2)Oc2c(NC(=O)CCCCCC(=O)Nc3ccccc3N)cccc2C1=O	none
C[C@H]1CCCCO[C@H](CN(C)S(=O)(=O)c2ccc(Cl)cc2)[C@@H](C)CN([C@@H](C)CO)C(=O)c2cc(NC(=O)c3ccccc3)ccc2O1	Pf Dd2 inh -80.7 (no result: IDH1 mut inh)
COc1ccc2c3c([nH]c2c1)[C@H](CO)N(Cc1cc(F)ccc1F)CC31CN(C(C)=O)C1	Pf Dd2 inh inconclusive (no result: IDH1 mut inh)
CCC(=O)N1CCCCN2[C@H](CO)[C@H](c3ccc(/C=C/c4ccccc4)cc3)[C@H]2C1	none (no result: IDH1 mut inh)
COCC(=O)N1CCC2(CC1)CN(Cc1cccc(OC)c1)[C@@H](CO)c1[nH]c3cc(OC)ccc3c12	Pf Dd2 inh -92 (no result: IDH1 mut inh)
C[C@@H]1CCCCO[C@@H](CN(C)C)[C@@H](C)CN([C@@H](C)CO)C(=O)c2cc(NC(=O)Nc3cccc4ccccc34)ccc2O1	none (no result: Pf Dd2 inh)
COc1ccc(NC(=O)N2CCCCN3[C@H](CO)[C@H](c4ccc(C#CCC(C)C)cc4)[C@@H]3C2)cc1	Pf Dd2 inh -90.2 (no result: IDH1 mut inh)
COc1ccc(-c2ccccc2[C@@H]2[C@H](C#N)N(C(=O)C3CCCC3)[C@H]2CO)cc1	none (no result: IDH1 mut inh)
COc1cc(/C=C/C(=O)CC(=O)/C=C/c2ccc(O)c(OC)c2)ccc1O	none (no result: GASC1 inh, Pf Dd2 inh)
C[C@H]1CN([C@@H](C)CO)C(=O)c2cc(NC(=O)CCC(F)(F)F)ccc2O[C@H]1CN(C)Cc1ccccc1	none
COCC#Cc1cnc2c(c1)C(=O)N([C@@H](C)CO)C[C@H](C)[C@@H](CN(C)C(=O)Nc1c(C)noc1C)O2	none
C[C@@H]1CN([C@@H](C)CO)C(=O)c2c(c3ccccc3n2C)-c2ccccc2CO[C@@H]1CN(C)Cc1ccc2c(c1)OCO2	Pf Dd2 inh -83 (no result: IDH1 mut inh)
O=S(=O)(c1ccc(F)cc1)N1C[C@@H]2N[C@H](C1)C2c1ccc(-c2ccc(F)cc2)cc1 (stereo not given in full)	Pf Dd2 inh -88! (no result: IDH1 mut inh)
Cc1ccc(S(=O)(=O)Nc2ccc3c(c2)C(=O)N([C@@H](C)CO)C[C@H](C)[C@@H](CN(C)C(=O)Nc2cccc4ccccc24)OCCCC[C@H](C)O3)cc1	Pf Dd2 inh -83
COc1ccc(-c2ccc3c(c2)O[C@H](CN(C)C(=O)c2ccccc2F)[C@H](C)CN([C@H](C)CO)S3(=O)=O)cc1	GASC1 inh 45, IDH1 mut inh inconclusive
COc1ccccc1NC(=O)N1CCCCN2[C@@H](CO)[C@H](c3ccc(C#CC4CC4)cc3)[C@@H]2C1	none (no result: GASC1 inh, IDH1 mut inh)
COc1ccc(NC(=O)N(C)C[C@@H]2OCc3ccccc3-c3c(n(C)c4ccccc34)C(=O)N([C@@H](C)CO)C[C@H]2C)c(OC)c1	none (no result: IDH1 mut inh)
Cc1ccc(S(=O)(=O)Nc2ccc3c(c2)CC(=O)N([C@@H](C)CO)C[C@H](C)[C@@H](CN(C)Cc2ccc(C(=O)Nc4ccccc4N)cc2)O3)cc1	Pf Dd2 inh -85
CCCC#Cc1ccc2c(c1)O[C@H](CN(C)C(=O)c1ccccc1F)[C@H](C)CN([C@H](C)CO)S2(=O)=O	Pf Dd2 inh -81
COc1ccc2c3c([nH]c2c1)[C@H](CO)N(Cc1ccncc1)CC31CN(Cc2ccc(-c3ccccn3)cc2)C1	Pf Dd2 inh -89.2 (no result: IDH1 mut inh)
C[C@@H]1CCCCO[C@@H](CN(C)Cc2ccc(C(=O)Nc3ccccc3N)cc2)[C@@H](C)CN([C@H](C)CO)C(=O)c2cc(NC(=O)Cc3ccccc3)ccc2O1	Pf Dd2 inh -83.6
CC(=O)N(C)C[C@@H]1Oc2cc(C#CC3CCCCC3)ccc2S(=O)(=O)N([C@H](C)CO)C[C@H]1C	none (no result: IDH1 mut inh)
